Data set [1] has as its target T1, Salicyl-AMP ligase / salicyl-S-ArCP synthetase (Mycobacterium tuberculosis, UniProt P71716).
T1 sequence (P71716 whole entry): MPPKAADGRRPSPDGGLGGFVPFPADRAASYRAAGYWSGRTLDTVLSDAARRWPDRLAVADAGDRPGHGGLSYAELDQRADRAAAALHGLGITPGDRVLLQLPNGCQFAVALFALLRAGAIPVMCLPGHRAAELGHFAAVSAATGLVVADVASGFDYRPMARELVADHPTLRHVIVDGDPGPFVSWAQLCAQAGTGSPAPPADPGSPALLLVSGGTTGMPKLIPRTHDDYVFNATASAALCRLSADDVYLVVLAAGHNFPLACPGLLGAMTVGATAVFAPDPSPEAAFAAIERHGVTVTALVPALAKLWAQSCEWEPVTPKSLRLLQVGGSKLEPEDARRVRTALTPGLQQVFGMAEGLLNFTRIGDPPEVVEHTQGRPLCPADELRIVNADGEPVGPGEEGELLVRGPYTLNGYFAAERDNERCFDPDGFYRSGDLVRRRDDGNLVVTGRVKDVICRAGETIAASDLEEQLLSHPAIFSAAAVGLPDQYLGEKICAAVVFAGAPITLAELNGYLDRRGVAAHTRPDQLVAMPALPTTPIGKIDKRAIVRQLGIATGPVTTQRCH
As to the kind of experiment: Inhibition of Mycobacterium tuberculosis recombinant salicylate ligase MbtA expressed in Escherichia coli using salicylic acid as substrate after 20 mins by [32P]PPi-ATP exchange based scintillation counting analysis. To be noted: read-out: Ki(app). The method in brief:
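Recombinant MbtA (7 nM) in a [32P]PPi-ATP exchange assay under initial-velocity conditions at pH 8.0. Substrates were 10 mM ATP, 250 μM salicylic acid and 1 mM PPi. Concentration–response data were fitted to the Morrison tight-binding equation to give apparent Ki.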

The test system of data set [2] is Mycobacterium tuberculosis. As to the kind of experiment: Antimycobacterial activity against Mycobacterium tuberculosis H37Rv in glycerol alanine salts medium without ferric ammonium citrate at pH 6.6 after 10 to 14 days by broth microdilution method. The class given is functional. In a few lines:
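M. tuberculosis H37Rv grown in glycerol-alanine-salts medium at pH 6.6, with no ferric ammonium citrate or other added iron. MIC taken as the concentration inhibiting 99% of growth.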
Background: Dilution methods test growth across graded concentrations, often in twofold steps.

Data set [3] is described as follows: Cytotoxicity against human HepG2 cells assessed as reduction in cell viability. The format is cell-based. In a few lines: (§1)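 Viability of mammalian Vero and HepG2 cell lines tested up to a highest concentration of 200 μM.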
Data set [4] is described as follows: Cytotoxicity against African green monkey Vero cells assessed as reduction in cell viability. Conditions: chlorocebus sabaeus. The class given is cell-based. The method in brief:
as §1

The subject of data set [5] is Mycobacterium tuberculosis. As to the kind of experiment: Antimycobacterial activity against Mycobacterium tuberculosis H37Rv in glycerol alanine salts medium without ferric ammonium citrate at pH 6.6 after 10 to 14 days in presence of 0.2 to 3.1 uM salicylate by broth microdilution method. The class given is functional, organism-based. The method in brief:
(§2)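 MIC against M. tuberculosis in iron-deficient GAST medium supplemented with salicylate at 0, 0.2, 0.78, 3.1 or 12.5 μM. Salicylate was added to the growth medium to test antagonism of whole-cell activity.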

Data set [6] relates to Mycobacterium tuberculosis. The data set is described as follows: Antimycobacterial activity against Mycobacterium tuberculosis H37Rv in glycerol alanine salts medium without ferric ammonium citrate at pH 6.6 after 10 to 14 days in presence of 12.5 uM salicylate by broth microdilution method. The class given is functional. The method in brief:
as §2

For data set [7], the target named is T2, Salicyl-AMP ligase / salicyl-S-ArCP synthetase (Mycobacterium tuberculosis) (UniProt P71716).
T2 sequence (whole entry): T1 sequence (P71716 whole entry)
The data set is described as follows: Inhibition of salicylate ligase MbtA in Mycobacterium tuberculosis H37Rv in iron-free GAST medium assessed as reduction in cell-wall associated lipophilic mycobactin-T production at pH 7.4 at 5 times MIC after 27 hrs by LC-MS/MS method relative to control. The method in brief: (§3)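 M. tuberculosis grown in iron-deficient GAST medium from an initial OD650 of 0.2, with or without inhibitor at 5 × MIC, for 27 and 70 h. Mycobactin-T (cell-wall associated) and carboxymycobactin (secreted plus cell-wall associated) quantified by LC–MS/MS in MRM mode against synthetic standards. Values normalized to cell density.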

In data set [8] the target is T2, Salicyl-AMP ligase / salicyl-S-ArCP synthetase (Mycobacterium tuberculosis). As to the kind of experiment: Inhibition of salicylate ligase MbtA in Mycobacterium tuberculosis H37Rv in iron-free GAST medium assessed as reduction in cell-wall associated lipophilic mycobactin-T production at pH 7.4 at 5 times MIC after 70 hrs by LC-MS/MS method relative to control. In a few lines:
as §3

Data set [9] shares this target. The data set is described as follows: Inhibition of salicylate ligase MbtA in Mycobacterium tuberculosis H37Rv in iron-free GAST medium assessed as reduction in water-soluble carboxymycobactin production at pH 7.4 at 5 times MIC after 27 to 70 hrs by LC-MS/MS method relative to control. In a few lines:
as §3

Data set [10] in a line: AUC (0 to 8 hrs) in Sprague-Dawley rat at 25 mg/kg, po administered as single dose via gavage by LC-MS/MS method. The class given is ADME, organism-based. Details: time < 8 hr, dose 25 mg/kg, route oral. Conditions: in vivo. The method in brief:
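Female Sprague–Dawley rats (n = 3), single oral dose 25 mg/kg. Plasma levels at time points measured by LC–MS/MS. AUC over 0–8 h, reported as mean ± SD.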

The nature of data set [11]: AUC (0 to 8 hrs) in Sprague-Dawley rat at 2.5 mg/kg, iv administered as single dose via bolus injection by LC-MS/MS method. The class given is ADME, organism-based. To be noted: in vivo. Further details: time < 8 hr, dose 2.5 mg/kg, route intravenous. The method in brief:
(§4)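 Female Sprague–Dawley rats (n = 3), single i.v. dose 2.5 mg/kg. Plasma concentrations at several time points by LC–MS/MS. AUC taken over 0–8 h. Clearance, volume of distribution and half-life derived from the i.v. curve, with elimination monoexponential. Reported as mean ± SD.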

Data set [12] is described as follows: Volume of distribution at steady state in Sprague-Dawley rat at 2.5 mg/kg, iv administered as single dose via bolus injection by LC-MS/MS method. The format is ADME, organism-based. To be noted: in vivo, read-out: Vdss. In a few lines:
as §4

The nature of data set [13]: Clearance in Sprague-Dawley rat at 2.5 mg/kg, iv administered as single dose via bolus injection by LC-MS/MS method. The class given is ADME, organism-based. To be noted: in vivo. The method in brief: as §4
The nature of data set [14]: Elimination half life in Sprague-Dawley rat at 2.5 mg/kg, iv administered as single dose via bolus injection by LC-MS/MS method. The format is ADME, organism-based. Conditions: in vivo, read-out: beta t1/2. The method in brief: as §4
A short description of data set [15]: Oral bioavailability in Sprague-Dawley rat at 25 mg/kg administered as single dose via gavage by LC-MS/MS method. The class given is ADME, organism-based. Conditions: in vivo. The method in brief: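 Oral bioavailability (F) in female Sprague–Dawley rats (n = 3), calculated by comparing AUC0–8h after a single 25 mg/kg p.o. dose with AUC0–8h after a 2.5 mg/kg i.v. dose. Plasma levels measured by LC–MS/MS.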

The test system of data set [16] is Mycobacterium tuberculosis. As to the kind of experiment: Antimycobacterial activity against wild type Mycobacterium tuberculosis in iron-free GAST medium at 0.04 to 10 uM after 8 days by two fold serial dilution method. The format is functional, organism-based.

Molecules are shown by their SMILES. Active and inactive are the calls of the source. The calls are words filed in the database; no cut-off is given here. A value given as a limit tells only on which side of the number the result lay.

In general, MIC99 refers to the lowest concentration that inhibits either 99% of growth or 99% of the strains tested, depending on the study. One may read the CC50 as the concentration giving 50% cytotoxicity. As a reminder, the MIC is the lowest concentration found to suppress growth. Usually AUC(0-t) stands for the area under the concentration-time curve up to a stated or last time point. By clearance is commonly meant a measure of how efficiently the substance is removed, as volume per time. In general, bioavailability refers to the share of a dose that reaches the circulation, judged against a reference dose that is usually intravenous.

As to `Nc1ncnc2c1ncn2[C@@H]1O[C@H](CNS(=O)(=O)c2noc3ccccc3c2=O)[C@@H](O)[C@H]1O`, the Ki in [1] was more than 50 µM. Also, in data set [2], the MIC99 is more than 50 µM. Besides, the CC50 in data set [3] and in [4] was more than 200 µM throughout.
Consider `CCN(CC)CC.Nc1ncnc2c1ncn2[C@@H]1O[C@H](CNS(=O)(=O)c2n[nH]c3cc(F)ccc3c2=O)[C@@H](O)[C@H]1O`, for which the Ki in [1] is 0.0116 µM. Besides, the MIC99 in [2] is 2.3 µM. Moreover, the CC50 in data set [3] and in data set [4] was more than 200 µM each time. The result in data set [5] was inactive. Further, in data set [6], the MIC is not below 50 µM. Further, the fold change (FC) is more than 2 in [7], 5 in data set [8] and 1.5 in data set [9]. For the same molecule, the values for the AUC(0-t) at 8 h in data set [10] and in data set [11] were 967 ng·h/mL and 4630 ng·h/mL, respectively. In data set [12], the Vd came to 0.57 L/kg. For the same molecule, the clearance in data set [13] amounted to 8.9 mL/min/kg. In addition, in data set [14], the half-life came out at 40 min. Moreover, the bioavailability in data set [15] was 2.1%.
On to `Nc1ncnc2c1ncn2[C@@H]1O[C@H](COS(=O)(=O)NC(=O)c2ccccc2O)[C@@H](O)[C@H]1O`, for which the MIC in data set [6] was not below 50 µM. In addition, in data set [16], the result was Active. In addition, the AUC(0-t) at 8 h in data set [10] was 1100 ng·h/mL; in [11], 8650 ng·h/mL. Also, the Vd in [12] amounted to 0.079 L/kg. In data set [13], this molecule showed a clearance of 4.9 mL/min/kg. Moreover, the half-life in [14] came to 11 min. In addition, in data set [15], the bioavailability was less than 1%.
As for `Nc1ncnc2c1ncn2[C@@H]1O[C@H](CNS(=O)(=O)c2n[nH]c3ccccc3c2=O)[C@@H](O)[C@H]1O`, the Ki in data set [1] was 0.0144 µM. In addition, in data set [2], the MIC99 came out at 4.7 µM. Moreover, the CC50 in data set [3] and in data set [4] was more than 200 µM throughout. Besides, the outcome in data set [5] was inactive. Further, the minimum inhibitory concentration (MIC) in [6] is not below 50 µM.
As to `Nc1ncnc2c1ncn2[C@@H]1O[C@H](CNS(=O)(=O)c2c[nH]c3ccccc3c2=O)[C@@H](O)[C@H]1O`, the Ki in data set [1] came out at 0.12 µM. In data set [2], the MIC99 was more than 50 µM. For the same molecule, the CC50 in data set [3] and in data set [4] was more than 200 µM throughout.
Regarding `Nc1ncnc2c1ncn2[C@@H]1O[C@H](CNS(=O)(=O)c2n[nH]c3ccc(F)cc3c2=O)[C@@H](O)[C@H]1O`, the Ki in data set [1] came out at 0.0209 µM. In addition, the MIC99 in data set [2] stood at 4.7 µM. For the same molecule, the CC50 in [3] and in data set [4] was more than 200 µM in each case. In [5], the result was inactive. Also, in data set [6], the MIC was not below 50 µM.
Regarding `Nc1ncnc2c1ncn2[C@@H]1O[C@H](CNS(=O)(=O)c2n[nH]c3cc(F)c(F)cc3c2=O)[C@@H](O)[C@H]1O`, the Ki in data set [1] came to 0.014 µM. For the same molecule, in [2], the MIC99 amounted to 3.1 µM. Moreover, the CC50 in data set [3] and in data set [4] was more than 200 µM each time. Also, the outcome in [5] was inactive. In addition, the MIC in [6] is not below 50 µM.

These data come from ChEMBL document CHEMBL4145560, “Conformationally Constrained Cinnolinone Nucleoside Analogues as Siderophore Biosynthesis Inhibitors for Tuberculosis” (ACS Med Chem Lett, 2018).
